Screening data: PubChem, several laboratories
MT stabilizer: microtubule stabilizers in HeLa cells, primary screen, imaging, high-content imaging; HeLa tubulin immunostaining HCS, 24 h; share of cells brighter than vehicle mean+2SD; % tubulin-high responders, % at 10 µM; 200,000 tested, 0.83% active;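 active = plate Z-score above 3 for both tubulin-high and condensed-nucleus cell shares, with cell loss under 80%, at 10 µM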;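 note: anti alpha tubulin signal scored within the nucleus-defined area of each cell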
HSV augment: enhancers of HSV replication in host cells, fold increase, host cell viability; maximum fold increase; HSV replication augmentation in cells; 220,000 tested, 0.005% active; in the data active = maximum fold increase above about 1.5; tested in PC3 cells
L major viab: Leishmania major promastigote growth inhibition, primary screen. Leishmania major promastigotes, resazurin fluorescence viability. 200,000 tested, 9% active. inhibition, % at 10 µM; in the data active = inhibition above about 50%;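 note: promastigotes grown with compound for 44 hours at 28 °C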
bCat nuc transl: modulators of beta-catenin nuclear translocation, primary screen, imaging, HeLa cells, immunofluorescence, high-content. 190,000 tested, 0.3% active. nuclear translocation activity, % at 5 µM. AID 1665, 2009;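 active = nuclear translocation activity above 50% at 5 µM, with a well cell count of 50 or more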;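 note: per-cell ratio of nuclear to cytoplasmic median beta-catenin stain intensity; plate controls were DMSO negative control for no effect and GSK-3 inhibitor IX positive control for full effect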
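Read-out: Nuclear/cytoplasmic beta-catenin signal ratio, % activation | Assay system: Human HeLa cell line | Times: 24 h compound exposure at 37°C, 5% CO2 | Signal: Fluorescence imaging of beta-catenin antibody stain plus DAPI | Dosing: 5 µM primary, 0.02–20 µM confirmation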
Dynein transport: inhibitors of GR-EGFP nuclear translocation, primary screen, dynein cargo transport inhibitor project, imaging, high-content, 3617.4 mouse cells. test concentration mostly 20 µM; stimulated with dexamethasone, 1 µM; stronger effect = lower value. 220,000 tested, 0.47% active. z-score, hits read low;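 active = plate z-score of nuclear minus cytoplasmic receptor signal below a set negative limit, without overly bright fluorescence or cell loss, cut at about -3.5 in these data, passing the limit was not always enough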;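 note: z-score of nuclear minus cytoplasmic ring GR-EGFP intensity difference per well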
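Medium: Induction medium lacking tetracycline, stripped serum | Probe or stimulus: 1.0 µM final dexamethasone stimulus | Schedule: 48 h induction, then 1 h compound, then 30 min agonist, 37 °C | Signal: Automated 10x imaging of fixed Hoechst-stained cells | Evaluation: Per-cell GR-EGFP intensity, nucleus versus surrounding cytoplasmic ring, well-averaged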
* marks the source's active call; other numbers are inactive results; i = inactive; nt = no result shown. A selection: hits, their analogues and other compounds. The true share with any hit is near 8.9%.

SMILES	MT stabilizer	HSV augment	L major viab	bCat nuc transl	Dynein transport
O=C(NCCCN1CCOCC1)c1ccc(Cl)c(S(=O)(=O)N2CCCCCC2)c1	2	i	9	-3	-0.11
CCOC(=O)c1ccc(N=C2C(=S)N(c3ccc(C(=O)OCC)cc3)C(=N)N2/N=C/c2ccccc2)cc1	3	i	100*	-2	0.13
CC(C)(C)C(=O)N1CCC[C@H]1C(O)(c1ccccc1)c1ccccc1	6	i	18	2	0.51
O=C(Nc1ccc(N2CCCCC2)cc1)c1cc([N+](=O)[O-])cc([N+](=O)[O-])c1	1	i	66*	-1	0.08
Cc1c(-c2nc(N)nc(Nc3ccccc3)n2)oc2ccccc12	25*	i	2	-1	-0.14
COC(=O)/C(=C/c1ccco1)NC(=O)c1ccccc1	1	i	2	1	-0.36
CNC(=O)NC(=O)CSc1cccc(C(F)(F)F)c1	2	i	-7	1	-0.069
C[N+]1(CC(=O)OCCCc2ccccc2)CCOCC1	3	i	-2	1	-0.99
CCCCCc1c(C)nc(Nc2nc(C)c3cc(OC)ccc3n2)[nH]c1=O	3	i	99*	-7	2.9
COC(=O)[C@@]1(Cc2ccc(OC)cc2)[C@@H]2C(=CC(=O)[C@H]2CC(=O)C(=O)N(C)C)CN1C(=O)c1ccccc1	11	i	100*	-1	-4.8*
Cc1ncc(CO)c2c1OC(C)(C)OC2	nt	i	nt	0	nt
CCCCN(C)CCNC(=O)c1ccc(Cn2c(=S)[nH]c3ccc(Br)cc3c2=O)cc1	2	i	90*	2	-0.17
COCCNC(=O)/C(C#N)=C/c1cc(Br)c(O)c(OC)c1	5	i	12	-1	-0.86
O=S(=O)(c1ccccc1)N1CCC(N2CCCCCC2)CC1	5	i	2	-2	1.8
Cc1c(CCC(C)C)c(=O)n2c([nH]c3ccccc32)c1C#N	1	i	99*	-2	-1
COc1ccc(C2CC(c3c(-c4ccccc4)c4cc(Cl)ccc4[nH]c3=O)=NN2C(=O)CCC(=O)O)cc1 (stereo not given)	2	i	-7	1	-0.53
CC(C)(C)n1nnnc1C(c1cccnc1)N1CCN(c2cccc(C(F)(F)F)c2)CC1 (stereo not given)	3	i	95*	-1	-0.3
CCOC(=O)C1(Cc2ccccc2)CCN(Cc2cnn(CC)c2)CC1	2	i	6	1	-0.78
Cc1cc(NC(=O)c2cc(C(C)C)on2)nn1Cc1ccc(Cl)cc1	4	i	71*	0	-0.041
COC(=O)C(C)NC(=O)C12CC3CC(CC(C3)C1)C2 (stereo not given)	4	i	-1	-2	-1.2
CN1/C(=C\C(=O)C[n+]2ccc(C(=O)c3ccccc3)cc2)C(C)(C)c2ccccc21	4	i	45	nt	-0.5
CCC(C)C(=O)Nc1nc(C)c(-c2csc(Nc3ccccc3OC)n2)s1 (stereo not given)	4	i	99*	5	0.27
O=C(Nc1ncc(Cc2ccc(C(F)(F)F)cc2)s1)c1ccc(-c2cccc([N+](=O)[O-])c2)o1	6	i	90*	1	-0.18
O=C(CN1C(=O)CSC1=O)Nc1ccc2c(c1)OCCO2	3	i	-4	-3	-1.1
CCN(CC)C(=O)c1cccc2c1C(=O)c1ccccc1-2	2	i	15	1	-0.94
SMILES	MT stabilizer	HSV augment	L major viab	bCat nuc transl	Dynein transport
O=C(Nc1ccc(S(=O)(=O)N2CCOCC2)cc1)c1ccc(CN2CCc3ccccc3C2)cc1	2	i	91*	2	-0.67
Cc1sc2c3ccsc3ccc2[n+]1C	1	i	1	-2	-1.5
Cc1[nH]n(-c2ccccc2)c(=O)c1N=Nc1ccc2c(c1)OCO2	5	i	-3	-1	0.77
O=C(Cn1nc(-c2ccc3c(c2)OCCO3)ccc1=O)Nc1ccc(-n2cnnn2)cc1	4	i	-12	-1	-0.45
Cc1nnc(SCC(=O)c2ccc([N+](=O)[O-])cc2)s1	5	i	5	0	-0.45
COc1cc(-c2nnc(CSc3nnc(Nc4ccc(C(C)C)cc4)s3)o2)cc(OC)c1OC	8	i	71*	-2	-0.61
c1ccc(N2CCN(c3ccccc3)C2c2ccncc2)cc1	3	i	82*	-7	-0.21
Cc1cc(NC(=O)CCC(=O)N(Cc2ccco2)C(C(=O)NC2CCCCC2)c2cccs2)no1 (stereo not given)	2	i	-2	1	-0.74
COc1ccc(-n2cc(-c3ccccc3)c3c(N4CCN(CCO)CC4)ncnc32)cc1	2	i	26	-2	-1.5
